Bioassay records as filed in PubChem BioAssay.
H9c2 TAG inh: reduces triacylglycerol accumulation in H9c2 cells | Nile Red lipid (TAG) fluorescence; cells loaded with 200 µM oleic acid | inhibition, % at 12.5 µM | hit rate 0.66% among 230,000 | AID 651582;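 active = pattern-corrected inhibition of lipid staining of at least 50% with the nuclear-stain viability signal not falling by more than 50%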
Efflux pump inh: antifungal efflux pump inhibition, Nile Red retention; S. cerevisiae Candida pump triplex; inhibition, % at 10 µM; hit rate 0.44% among 330,000;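 active = plate passing quality check with inhibition over a set limit, or well fluorescence over plate mean plus 4 SD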;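 note: Nile Red retained in pooled yeast measured as flow cytometry median fluorescence; higher means more Nile Red kept so more efflux inhibition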
SMARCA2 act: activators of SMARCA2 function. MG213 cells, MMTV-luciferase reporter, dexamethasone, overnight. activation, % at 9.1 µM. hit rate 1% among 370,000. AID 652017; in the data active = activation above about 7.8%
AHR activator: activators of human aryl hydrocarbon receptor. AHR-responsive luciferase reporter cells, luminescence. AID 2796. hit rate 2.5% among 320,000. P35869. activation, % at 5 µM; in the data active = activation above about 47%
Target sequence (P35869 whole entry, looked up): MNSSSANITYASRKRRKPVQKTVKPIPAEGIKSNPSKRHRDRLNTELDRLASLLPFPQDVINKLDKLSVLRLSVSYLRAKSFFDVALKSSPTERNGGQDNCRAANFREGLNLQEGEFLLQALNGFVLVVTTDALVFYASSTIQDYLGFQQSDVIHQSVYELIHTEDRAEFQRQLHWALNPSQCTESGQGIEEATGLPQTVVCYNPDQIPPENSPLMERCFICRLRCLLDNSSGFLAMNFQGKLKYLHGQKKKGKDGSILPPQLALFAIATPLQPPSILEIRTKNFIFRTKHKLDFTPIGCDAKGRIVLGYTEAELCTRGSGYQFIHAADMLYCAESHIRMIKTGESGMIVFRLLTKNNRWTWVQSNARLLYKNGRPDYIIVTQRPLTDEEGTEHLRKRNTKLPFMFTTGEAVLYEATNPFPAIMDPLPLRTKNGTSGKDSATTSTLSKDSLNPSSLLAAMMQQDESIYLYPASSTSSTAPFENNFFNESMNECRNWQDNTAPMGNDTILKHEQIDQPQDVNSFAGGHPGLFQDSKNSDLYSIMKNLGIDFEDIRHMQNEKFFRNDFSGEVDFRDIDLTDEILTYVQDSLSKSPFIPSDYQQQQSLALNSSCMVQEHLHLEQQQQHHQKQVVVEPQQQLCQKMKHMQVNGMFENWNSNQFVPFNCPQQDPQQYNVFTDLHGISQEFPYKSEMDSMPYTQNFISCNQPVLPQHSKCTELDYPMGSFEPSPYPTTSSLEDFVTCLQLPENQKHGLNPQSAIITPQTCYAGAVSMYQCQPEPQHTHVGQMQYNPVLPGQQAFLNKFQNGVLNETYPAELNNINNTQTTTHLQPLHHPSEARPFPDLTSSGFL
Tb MetRS inh: Trypanosoma brucei MetRS inhibition | purified T. brucei MetRS, ATP depletion, Kinase-Glo luminescence | inhibition, % at 11.9 µM | hit rate 0.4% among 360,000;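 active = inhibition above a per-plate cutoff of the control wells' mean inhibition plus 3 SD, cut at about 5.5% in these data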
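Dosing: 11.9 µM single point; system: parasite MetRS enzyme; technique: luminescence of leftover ATP; times: 15 min enzyme-compound preincubation, 2 h reaction, 10 min detection, 25 °C; replicates: each compound tested once; read-out basis: percent inhibition relative to median high and low control wells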
A number is an active result; - = inactive; . = no result given. A selection: hits, their analogues and other compounds. The true share with any hit is near 4.1%.

SMILES | H9c2 TAG inh | Efflux pump inh | SMARCA2 act | AHR activator | Tb MetRS inh
Cn1c(CC(=O)Nc2ccccc2)nnc1SCC(=O)Nc1ccc(N2CCOCC2)cc1 | . | - | - | - | -
O=C(Nc1ccccc1C(F)(F)F)OCCCN1CCC2(CCC(c3ccccc3)CC2)C1=O (stereo unspecified) | . | . | - | . | .
CCOC(=O)CC(=O)CSc1nc2ccc(C)cc2cc1C#N | . | - | 8.8 | - | -
COc1ccc(Nc2nc(N)nc(SCc3nnc(C)s3)n2)cc1 | - | - | - | 56.3 | -
COc1ccccc1Oc1ccc(-c2cnc3ccccc3n2)cc1[N+](=O)[O-] | . | - | - | 55 | -
C/C(=N\Nc1ccc(F)cc1F)c1ccc(Br)s1 | - | - | - | 54 | -
C/C(=N\NC(=S)Nc1cccc(C)c1)c1cc2ccccc2o1 | - | - | - | 49 | -
CCCn1c(C)cc(/C=C(\C#N)C(=O)OCC(=O)NC(=O)NC(C)(C)C)c1C | - | - | - | - | -
Cc1cccc(CN2CCN(C3CN(Cc4cn(Cc5ccc(C(F)(F)F)cc5)nn4)S(=O)(=O)C3)CC2)c1 (stereo unspecified) | . | . | - | . | .
CCC(=O)Nc1ccc(NC(=O)c2ccc3c(c2)OCO3)cc1 | - | - | - | - | -
O=C(NN=Cc1c(O)ccc2ccccc12)c1ccncc1 | - | . | - | . | -
O=C(NNc1nc2c(F)cccc2s1)c1ccc(F)cc1 | - | - | - | - | -
C[C@@H]1CN(c2ccc(N3CCNC[C@H]3C)cc2C#N)CCN1Cc1ccccc1 | . | . | - | . | .
CCn1c(NC(=O)C2CCCCC2)nc2ccccc21 | - | - | - | - | -
Cc1cccc(Cn2cc(COC(=O)NCCc3c[nH]c4ccccc34)nn2)c1 | . | . | - | . | .
O=C(NC1CCCC1)[C@@H]1CCCN1C(=O)[C@H](Cc1cccnc1)NC(=O)N1CCOCC1 | . | . | - | . | .
Cc1ccnc(N/N=C/c2ccco2)n1 | . | - | - | - | -
O=c1[nH]c2ccccc2nc1/C=C(\O)c1cccs1 | - | - | - | 48 | -
COC(=O)[C@]12C[C@H](CC(=O)N3CCN(C(=O)C4CC4)CC3)C(=O)N(Cc3ccccc3)C1=C[C@H](C(C)C)O[C@@H]2C1CC1 | . | . | - | . | .
CCSc1cc(N2CCCC2)nc(-c2ccccc2)n1 | . | - | - | - | -
COc1ccc(C(CNC(=O)c2oc3c(Cl)cccc3c2C)N2CCCC2)cc1 (stereo unspecified) | - | - | - | 50 | -
O=C(N/N=C/c1c(F)cccc1Cl)c1ccc(Cn2cc(Br)cn2)o1 | . | - | - | 49 | -
O=C(CSCc1nc2ccccc2[nH]1)N1CCN(c2ccc(F)cc2)CC1 | - | - | - | - | -
CCCCCCCCCCCCCCCC[n+]1ccc(C(N)=O)cc1 | . | - | - | - | -
Cc1ccc(-n2nc(C)c3c(C)onc3c2=O)cc1 | - | - | - | - | -
SMILES | H9c2 TAG inh | Efflux pump inh | SMARCA2 act | AHR activator | Tb MetRS inh
O=C(O)CSCC(=O)N1N=C2/C(=C/c3ccccc3)CCCC2C1c1ccccc1 (stereo unspecified) | . | - | - | 49 | -
Cc1ccc2c(c1)c(C)c(C)n2CC(O)Cn1nc(C)cc1C (stereo unspecified) | - | - | - | 61 | -
NC(=O)c1c(NC(=O)c2ccco2)sc2c1CCC2 | . | - | - | 75.9 | -
COC(=O)/C(C#N)=C/c1c[nH]c2ccccc12 | - | - | - | - | -
Cc1cc(-c2n[nH]c(=S)n2N=Cc2ccc(OCc3ccccc3)cc2)n[nH]1 | . | . | - | . | .
Cn1cccc1/C=N/N1CCN(Cc2ccc(Cl)cc2)CC1 | - | - | - | - | -
Oc1[nH]c(=S)sc1/C=C1\C(c2ccccc2)=Nc2ccccc21 | - | - | - | - | -
COC(=O)[C@]12C[C@H](CC(=O)NCCC(C)C)C(=O)N(Cc3cccc4ccccc34)C1=C[C@H](C(C)(C)C)O[C@@H]2C | . | . | - | . | .
CCOc1ccccc1Nc1nc2ccccc2[nH]1 | - | - | - | 50 | -
CN1C(=O)C[C@@](C#N)(C(=O)N2CCOCC2)[C@H]1c1ccccc1 | . | . | - | . | .
Cc1occc1C(=O)Nc1sccc1C(N)=O | - | - | - | - | -
N#Cc1c(NC(=O)c2ccc(Cn3cc(Br)cn3)o2)sc2c1CCCCC2 | - | - | - | 48 | -
COc1ccccc1NC(=O)c1cc2ccccc2nc1C | . | - | - | 57.4 | -
O=C(Nc1cccc(Cl)c1)Nc1ccc2nccnc2c1 | . | - | - | - | -
COc1ccc2c(c1)[C@@]1(OCCC=C[C@H]1C)C(=O)N2CC1CC1 | . | . | - | . | .
Cc1cccc(NCC(=O)N/N=C\c2c[nH]c3ccccc23)c1 | - | - | - | 77.5 | -
CN1c2ccsc2/C(=N/Nc2ccccc2)CS1(=O)=O | - | - | - | 73.8 | -
CCOC(=O)N1CCN(C(=O)C[C@H]2C[C@@]3(C(=O)OC)C(=C[C@H](C(C)C)O[C@@H]3C3CC3)N(Cc3ccco3)C2=O)CC1 | . | . | - | . | .
O=S(=O)(c1ccccc1)N(CC(O)Cn1c2ccccc2c2ccccc21)c1ccccc1 (stereo unspecified) | . | - | - | 64 | -
COC(=O)c1ccc(CN2CC3CC(c4ccccc4)N4CCCC34C2=O)cc1 (stereo unspecified) | . | . | - | . | .
COC(=O)[C@]12C[C@H](CC(=O)NCC3CCCCC3)C(=O)N(CCC3=CCCCC3)C1=C[C@H](C(C)(C)C)O[C@@H]2C | . | . | - | . | .
COc1cc(/C=C/c2nnc3c4ccccc4ncn23)cc(OC)c1OC | . | - | - | - | -
O=C(NN=C1c2ccccc2-c2ccccc21)c1cccc(Br)c1 | . | - | - | 56 | -
Cc1cc(C)cc(NC(=S)Nc2cccc3ccccc23)c1 | - | - | - | 69 | -
O=C(CSc1nc2ccccc2s1)NCCOc1ccc(Cl)cc1 | - | - | - | 48 | -
SMILES | H9c2 TAG inh | Efflux pump inh | SMARCA2 act | AHR activator | Tb MetRS inh
COCC(=O)N1CCN(C(=O)C(=O)c2cccc(C(F)(F)F)c2)CC1 | . | . | - | . | .
CCN(CC)c1ccc(NC(=O)CSc2nc3ccccc3c(=O)n2-c2ccc(C)cc2)cc1 | . | . | - | . | .
Cn1c(=O)c2c(SCc3cccnc3)nc(C3CC3)nc2n(C)c1=O | - | - | - | 75 | -
COc1cc(/C=C/C(=O)N2CCC=CC2=O)cc(OC)c1OC | 61.5 | - | - | - | -
C(=C\c1nnc2c3ccccc3ncn12)/c1ccccc1 | . | - | - | 67 | -
Cc1ccc(NC(=O)c2cc([N+](=O)[O-])ccc2NCc2cccnc2)cc1 | - | - | - | 75 | -
CC(=O)C1(C(=O)NCc2ccccc2)CC(c2ccccn2)=NO1 (stereo unspecified) | . | . | - | . | .
Cc1csc(NC(=O)c2cccc(C)c2C)n1 | . | - | - | - | -
Oc1ccc(-c2nc3ccccn3c2NCc2ccc3c(c2)OCO3)cc1 | - | - | - | 70.7 | -
CCc1ccc(C(=O)Nc2ccc(C)c(NS(C)(=O)=O)c2)cc1 | - | - | - | 65 | -
Cc1csc2ncc(C(=O)Nc3ccc(C(F)(F)F)cc3)c(=O)n12 | - | - | - | 58 | -
COC(=O)[C@]12C[C@H](CC(=O)NCc3cccs3)C(=O)N(Cc3ccc4c(c3)OCO4)C1=C[C@H](COCc1ccccc1)O[C@@H]2C | . | . | - | . | .
Oc1ccc(Br)cc1-c1cc(-c2ccccc2)n[nH]1 | - | - | - | 61 | -
CC(Nc1nc(-c2ccc(F)cc2)cs1)c1nc2cc(Cl)c(Cl)cc2n1CCCO (stereo unspecified) | - | - | - | 71.7 | -
Cc1ccc(NC(=O)c2nsc(Cl)c2Cl)cc1 | - | - | - | 69.0 | -
